≈ marks a conversion by molar mass, not a printed value.

What all share (assay type): functional
Experiment [1] has as its system Mycobacterium tuberculosis. Briefly: Antitubercular activity against Mycobacterium tuberculosis H37Rv in Middlebrook 7H9 broth with butyrate after 7 to 14 days by broth microdilution method. For orientation: In broth dilution the organism is exposed to a series of concentrations in liquid medium.
The test system of experiment [2] is Mycobacterium tuberculosis. Briefly: Antitubercular activity against Mycobacterium tuberculosis H37Rv in Middlebrook 7H9 broth with glucose after 7 to 14 days by broth microdilution method. In outline: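 Broth microdilution of H37Rv in 7H9 with 0.8 g/L NaCl, 5 g/L BSA fraction V, 4 g/L glucose and 0.05% Tyloxapol. Run in quadruplicate from DMSO stocks with DMSO controls; isoniazid positive control.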

The test system of experiment [3] is Mycobacterium tuberculosis. Briefly: Antitubercular activity against Mycobacterium tuberculosis H37Rv in GAST media with glycerol and alanine after 7 to 14 days by broth microdilution method.

`FC(F)(F)c1ccc(Nc2nc(-c3ccccn3)cs2)cc1`: the MIC99 (commonly an inhibitory concentration at the 99% level, which refers to growth in some studies and to a panel of isolates in others) in experiment [1] was 12.5 µM (≈ 4.02 µg/mL); in experiment [2] it was 25 µM (≈ 8.03 µg/mL); in experiment [3], ≥ 12.5 µM.
`CC1CC1C(=O)Nc1nc(-c2ccccn2)cs1` (stereo not given): the MIC99 is > 50 µM in experiment [1] and 6.3 µM (≈ 1.63 µg/mL) in experiment [2].
Take `Cc1cccc(Nc2nc(-c3ccccn3)cs2)n1`: the MIC99 in experiment [1] turned out to be 3.1 µM (≈ 0.832 µg/mL); in experiment [2] it was 6.3 µM (≈ 1.69 µg/mL); in experiment [3], 0.78 µM (≈ 0.209 µg/mL).
For `O=C(Nc1nc(-c2ccccn2)cs1)C1CC1` the same measures were 12.5 µM (≈ 3.07 µg/mL), 12 µM (≈ 2.94 µg/mL) and 6.3 µM (≈ 1.55 µg/mL).
Consider `O=C(Nc1nc(-c2ccccn2)cs1)c1ccco1`, for which the MIC99 in experiment [1] came to 6.3 µM (≈ 1.71 µg/mL); in experiment [2], 3.1 µM (≈ 0.841 µg/mL); in experiment [3], 1.6 µM (≈ 0.434 µg/mL).
On to `O=C(Nc1nc(-c2ccccn2)cs1)C1CCCC1`, for which the figures for the MIC99 in experiment [1] and in experiment [2] were 3.1 µM (≈ 0.847 µg/mL) and 12.5 µM (≈ 3.42 µg/mL), respectively.
Take `FC(F)(F)c1ccccc1Nc1nc(-c2ccccn2)cs1`: the MIC99 in experiment [1] turned out to be 6.3 µM (≈ 2.02 µg/mL); in experiment [2] it was 12 µM (≈ 3.86 µg/mL); in experiment [3], 6.3 µM (≈ 2.02 µg/mL).
On to `O=C(Nc1nnc(-c2ccccn2)s1)c1ccccc1F`, for which the MIC99 in experiment [2] and in experiment [3] was > 6.25 µM in each case.
In the case of `O=C(Nc1nc(-c2cnccn2)cs1)c1ccccc1`, the MIC99 in experiment [2] and in experiment [3] was > 25 µM each time.
Consider `O=C(Nc1nc(-c2cscn2)cs1)c1ccccc1`, for which the MIC99 in experiment [2] was > 25 µM; in experiment [3], ≥ 25 µM.
Regarding `O=C(Nc1nc(-c2ccccn2)cs1)c1cccc([N+](=O)[O-])c1`, the MIC99 in experiment [2] worked out at 1.6 µM (≈ 0.522 µg/mL); in experiment [3] it was 0.78 µM (≈ 0.255 µg/mL).
In the case of `O=C(Nc1nc(-c2ccccn2)cs1)c1ccccc1F`, the MIC99 in experiment [1] turned out to be 0.39 µM (≈ 0.117 µg/mL); in experiment [2], 1.6 µM (≈ 0.479 µg/mL); in experiment [3], 1.6 µM (≈ 0.479 µg/mL).
For the compound `O=C(Nc1nc(-c2ccccn2)cs1)c1ccc(F)c(F)c1`, the MIC99 in experiment [1] amounted to 3.1 µM (≈ 0.984 µg/mL); in experiment [2], 1.6 µM (≈ 0.508 µg/mL); in experiment [3], 0.39 µM (≈ 0.124 µg/mL).
As for `O=C(Nc1nc(-c2ccccn2)cs1)c1cccnc1`, the MIC99 was 3.1 µM (≈ 0.875 µg/mL) in experiment [1], 6.3 µM (≈ 1.78 µg/mL) in experiment [2] and > 12.5 µM in experiment [3].
As to `O=C(Nc1nc(-c2ccccn2)cs1)c1ccncc1`, the MIC99 in experiment [1] is 3.1 µM (≈ 0.875 µg/mL); in experiment [2], 1.6 µM (≈ 0.452 µg/mL); in experiment [3], 0.78 µM (≈ 0.22 µg/mL).
With `CN(C(=O)c1ccccc1)c1nc(-c2ccccn2)cs1`, the MIC99 in experiment [2] is > 25 µM; in experiment [3] it was ≥ 25 µM.
As for `O=C(Nc1ccccc1)c1nc(-c2ccccn2)cs1`, the MIC99 in experiment [2] and in experiment [3] was > 25 µM in each case.
For the compound `O=C(Nc1cc(-c2ccccn2)cs1)c1ccccc1`, the MIC99 in experiment [2] was > 25 µM; in experiment [3], 12.5 µM (≈ 3.5 µg/mL).
Take `O=C(Nc1nc(-c2ccccn2)c[nH]1)c1ccccc1`: the figures for the MIC99 in experiment [2] and in experiment [3] were 25 µM (≈ 6.61 µg/mL) and 3.13 µM (≈ 0.827 µg/mL), respectively.
For `O=C(Nc1nc(-c2ccccn2)co1)c1ccccc1`, the MIC99 in experiment [2] and in experiment [3] was 25 µM (≈ 6.63 µg/mL) each time.
With `O=C(Nc1nnc(-c2ccccn2)o1)c1ccccc1F`, the MIC99 in experiment [2] turned out to be 12.5 µM (≈ 3.55 µg/mL); in experiment [3] it was 6.25 µM (≈ 1.78 µg/mL).
As for `CCCCCCCC(=O)Nc1nc(-c2ccccn2)cs1`, the MIC99 is 6.3 µM (≈ 1.91 µg/mL) in experiment [1], 6.3 µM (≈ 1.91 µg/mL) in experiment [2] and 0.78 µM (≈ 0.237 µg/mL) in experiment [3].
With `CCCCCCCCCC(=O)Nc1nc(-c2ccccn2)cs1`, the MIC99 came to 3.1 µM (≈ 1.03 µg/mL) in experiment [1], 6.3 µM (≈ 2.09 µg/mL) in experiment [2] and 1.6 µM (≈ 0.53 µg/mL) in experiment [3].
As to `O=C(Nc1nc(-c2ccccn2)cs1)C1CCC1`, the values for the MIC99 in experiment [1], in experiment [2] and in experiment [3] were 6.3 µM (≈ 1.63 µg/mL), 12.5 µM (≈ 3.24 µg/mL) and 6.3 µM (≈ 1.63 µg/mL), respectively.
As for `O=C(Nc1nc(-c2ccccn2)cs1)C1CCCCC1`, the MIC99 stood at 3.1 µM (≈ 0.891 µg/mL) in experiment [1], 6.3 µM (≈ 1.81 µg/mL) in experiment [2] and 1.6 µM (≈ 0.46 µg/mL) in experiment [3].
Take `O=C(Nc1nc(-c2ccccn2)cs1)c1ccoc1`: the figures for the MIC99 in experiment [1] and in experiment [2] were 6.3 µM (≈ 1.71 µg/mL) and 3.1 µM (≈ 0.841 µg/mL), respectively.
Consider `O=C(Nc1nc(-c2ccccn2)cs1)c1cccs1`, for which, in experiment [2], the MIC99 came out at 1.6 µM (≈ 0.46 µg/mL).
For `O=C(Nc1nc(-c2ccccn2)cs1)c1ccsc1`, the MIC99 in experiment [1] was 3.1 µM (≈ 0.891 µg/mL); in experiment [2], 1.6 µM (≈ 0.46 µg/mL); in experiment [3], 0.78 µM (≈ 0.224 µg/mL).
In the same order, the values of `O=C(Nc1nc(-c2ccccn2)cs1)c1cscn1` are > 50 µM, > 50 µM and > 50 µM.
With `O=C(Nc1nc(-c2ccccn2)cs1)c1ccccc1O`, the MIC99 was 1.6 µM (≈ 0.476 µg/mL) in experiment [1], 1.6 µM (≈ 0.476 µg/mL) in experiment [2] and 0.19 µM (≈ 0.0565 µg/mL) in experiment [3].
Turning to `Cc1cccc(Nc2nc(-c3ccccn3)cs2)c1C`, the MIC99 in experiment [1] is 12.5 µM (≈ 3.52 µg/mL); in experiment [2] it was 12.5 µM (≈ 3.52 µg/mL); in experiment [3] it was 3.1 µM (≈ 0.872 µg/mL).
In the case of `Cc1ccc(Nc2nc(-c3ccccn3)cs2)c(C)c1`, the results for the MIC99 in experiment [1], in experiment [2] and in experiment [3] were 12.5 µM (≈ 3.52 µg/mL), 12.5 µM (≈ 3.52 µg/mL) and 6.3 µM (≈ 1.77 µg/mL), respectively.
As for `Cc1cccc(C)c1Nc1nc(-c2ccccn2)cs1`, the MIC99 in experiment [1] amounted to 12.5 µM (≈ 3.52 µg/mL); in experiment [2] it was 12.5 µM (≈ 3.52 µg/mL); in experiment [3], 3.1 µM (≈ 0.872 µg/mL).
As for `COc1ccc(Nc2nc(-c3ccccn3)cs2)c(OC)c1`, the MIC99 in experiment [1] was 6.3 µM (≈ 1.97 µg/mL); in experiment [2] it was 6.3 µM (≈ 1.97 µg/mL); in experiment [3], > 12.5 µM.
For the compound `COc1ccc(OC)c(Nc2nc(-c3ccccn3)cs2)c1`, the MIC99 in experiment [1] was > 50 µM; in experiment [2] it was > 50 µM; in experiment [3], > 12.5 µM.
As to `Fc1ccccc1Nc1nc(-c2ccccn2)cs1`, the MIC99 in experiment [1] was 25 µM (≈ 6.78 µg/mL); in experiment [2], 50 µM (≈ 13.6 µg/mL); in experiment [3] it was > 12.5 µM.
As for `Fc1cccc(Nc2nc(-c3ccccn3)cs2)c1`, the MIC99 in experiment [1] was 25 µM (≈ 6.78 µg/mL); in experiment [2], 25 µM (≈ 6.78 µg/mL); in experiment [3] it was > 12.5 µM.
Take `Fc1ccc(Nc2nc(-c3ccccn3)cs2)cc1`: the MIC99 in experiment [1] was 25 µM (≈ 6.78 µg/mL); in experiment [2] it was 25 µM (≈ 6.78 µg/mL); in experiment [3] it was 12.5 µM (≈ 3.39 µg/mL).
As to `FC(F)(F)c1cccc(Nc2nc(-c3ccccn3)cs2)c1`, the results for the MIC99 in experiment [1], in experiment [2] and in experiment [3] were 25 µM (≈ 8.03 µg/mL), 25 µM (≈ 8.03 µg/mL) and > 12.5 µM, respectively.
On to `Oc1ccccc1Nc1nc(-c2ccccn2)cs1`, for which the MIC99 is 25 µM (≈ 6.73 µg/mL) in experiment [1], 50 µM (≈ 13.5 µg/mL) in experiment [2] and > 12.5 µM in experiment [3].
Regarding `CCCC(=O)Nc1nc(-c2ccccn2)cs1`, the MIC99 in experiment [1] was 25 µM (≈ 6.18 µg/mL); in experiment [2], 12 µM (≈ 2.97 µg/mL); in experiment [3] it was 12.5 µM (≈ 3.09 µg/mL).
In the same order, the values of `CCCCCC(=O)Nc1nc(-c2ccccn2)cs1` are 3.1 µM (≈ 0.854 µg/mL), 6.3 µM (≈ 1.73 µg/mL) and 3.1 µM (≈ 0.854 µg/mL).
As for `O=C(Nc1nc(-c2ccccn2)cs1)c1ccc(Cl)cc1`, the MIC99 in experiment [1] worked out at 0.78 µM (≈ 0.246 µg/mL); in experiment [2], 1.6 µM (≈ 0.505 µg/mL); in experiment [3] it was 0.39 µM (≈ 0.123 µg/mL).
In the case of `Cc1ccc(Nc2nc(-c3ccccn3)cs2)cc1`, the MIC99 in experiment [1] is 12.5 µM (≈ 3.34 µg/mL); in experiment [2] it was 12.5 µM (≈ 3.34 µg/mL); in experiment [3], 6.3 µM (≈ 1.68 µg/mL).
For `c1ccc(Nc2nc(-c3ccccn3)cs2)nc1`, the MIC99 in experiment [1] stood at 0.39 µM (≈ 0.0992 µg/mL); in experiment [2], 0.78 µM (≈ 0.198 µg/mL); in experiment [3], 0.39 µM (≈ 0.0992 µg/mL).
For `Clc1ccc(Nc2nc(-c3ccccn3)cs2)nc1`, the MIC99 in experiment [1] turned out to be 1.6 µM (≈ 0.462 µg/mL); in experiment [2], 1.6 µM (≈ 0.462 µg/mL); in experiment [3], 0.39 µM (≈ 0.113 µg/mL).
As for `Cc1cccc(Nc2nc(-c3ccccn3)cs2)c1`, the MIC99 in experiment [1] stood at 12.5 µM (≈ 3.34 µg/mL); in experiment [2] it was 25 µM (≈ 6.68 µg/mL); in experiment [3] it was 6.3 µM (≈ 1.68 µg/mL).
Take `O=C(Nc1nc(-c2ccccn2)cs1)c1ccccc1[N+](=O)[O-]`: the MIC99 in experiment [2] amounted to 1.6 µM (≈ 0.522 µg/mL); in experiment [3], 0.78 µM (≈ 0.255 µg/mL).
As for `O=C(Nc1nc(-c2ccccc2)cs1)c1ccccc1`, the MIC99 in experiment [2] is > 25 µM; in experiment [3] it was ≥ 25 µM.

Source of the values: ChEMBL document CHEMBL2440116, “Structure-activity relationships of 2-aminothiazoles effective against Mycobacterium tuberculosis” (Bioorg Med Chem, 2013).
